Source: ChEMBL document CHEMBL3102734, “Inhibition of LOX by flavonoids: a structure-activity relationship study” (Eur J Med Chem, 2014)
Activity calls are given as the source filed them. No cut-off for these calls is given here.

Legend:
[1] = molecular target: T1, Polyunsaturated fatty acid 5-lipoxygenase (Homo sapiens) (UniProt P09917); assay: Inhibition of 5-LOX-mediated LTB4 production in human neutrophils using arachidonic acid as substrate at 40 uM preincubated for 10 mins followed by substrate addition measured after 8 mins by enzyme immunoassay relative to control
T1 sequence (whole entry): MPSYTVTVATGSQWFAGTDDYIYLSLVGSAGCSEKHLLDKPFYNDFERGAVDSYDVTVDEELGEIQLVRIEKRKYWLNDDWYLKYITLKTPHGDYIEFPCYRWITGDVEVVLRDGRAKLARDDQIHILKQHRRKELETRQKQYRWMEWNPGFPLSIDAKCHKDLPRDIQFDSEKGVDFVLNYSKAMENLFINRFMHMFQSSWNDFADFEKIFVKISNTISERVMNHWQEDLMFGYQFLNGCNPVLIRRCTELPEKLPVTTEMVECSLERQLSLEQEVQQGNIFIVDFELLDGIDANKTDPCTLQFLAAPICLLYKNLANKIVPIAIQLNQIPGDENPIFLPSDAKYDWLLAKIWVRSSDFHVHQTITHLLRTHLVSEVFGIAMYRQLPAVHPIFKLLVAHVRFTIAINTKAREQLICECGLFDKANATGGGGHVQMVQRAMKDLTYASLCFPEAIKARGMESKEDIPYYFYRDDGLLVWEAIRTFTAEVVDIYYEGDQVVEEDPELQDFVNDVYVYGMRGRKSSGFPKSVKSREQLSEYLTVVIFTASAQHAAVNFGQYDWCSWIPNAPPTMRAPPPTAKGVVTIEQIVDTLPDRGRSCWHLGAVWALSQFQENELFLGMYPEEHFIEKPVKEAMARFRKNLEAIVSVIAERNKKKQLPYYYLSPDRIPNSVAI
Outline: (§1)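 Isolated human neutrophils held in HBSS on ice; viability checked by trypan blue. Cells at 3.5×10^6 cells/mL equilibrated 10 min at 37 °C. Flavonoids (0.15–40 μM) pre-incubated 10 min, then A23187 (5 μM) plus arachidonic acid (10 μg/mL) added for 8 min. Stopped with cold methanol and centrifuged 13,000 g, 1 min, 4 °C. LTB4 measured by EIA and expressed as % inhibition of control. NDGA (1 μM) positive control. At least three experiments.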

[2] = molecular target: T2, Seed linoleate 13S-lipoxygenase-1 (Glycine max, UniProt P08170); assay: Uncompetitive inhibition of soybean LOX-1 using linoleic acid as substrate preincubated for 5 mins followed by substrate addition by Lineweaver-Burk plot analysis
T2 sequence (P08170 whole entry): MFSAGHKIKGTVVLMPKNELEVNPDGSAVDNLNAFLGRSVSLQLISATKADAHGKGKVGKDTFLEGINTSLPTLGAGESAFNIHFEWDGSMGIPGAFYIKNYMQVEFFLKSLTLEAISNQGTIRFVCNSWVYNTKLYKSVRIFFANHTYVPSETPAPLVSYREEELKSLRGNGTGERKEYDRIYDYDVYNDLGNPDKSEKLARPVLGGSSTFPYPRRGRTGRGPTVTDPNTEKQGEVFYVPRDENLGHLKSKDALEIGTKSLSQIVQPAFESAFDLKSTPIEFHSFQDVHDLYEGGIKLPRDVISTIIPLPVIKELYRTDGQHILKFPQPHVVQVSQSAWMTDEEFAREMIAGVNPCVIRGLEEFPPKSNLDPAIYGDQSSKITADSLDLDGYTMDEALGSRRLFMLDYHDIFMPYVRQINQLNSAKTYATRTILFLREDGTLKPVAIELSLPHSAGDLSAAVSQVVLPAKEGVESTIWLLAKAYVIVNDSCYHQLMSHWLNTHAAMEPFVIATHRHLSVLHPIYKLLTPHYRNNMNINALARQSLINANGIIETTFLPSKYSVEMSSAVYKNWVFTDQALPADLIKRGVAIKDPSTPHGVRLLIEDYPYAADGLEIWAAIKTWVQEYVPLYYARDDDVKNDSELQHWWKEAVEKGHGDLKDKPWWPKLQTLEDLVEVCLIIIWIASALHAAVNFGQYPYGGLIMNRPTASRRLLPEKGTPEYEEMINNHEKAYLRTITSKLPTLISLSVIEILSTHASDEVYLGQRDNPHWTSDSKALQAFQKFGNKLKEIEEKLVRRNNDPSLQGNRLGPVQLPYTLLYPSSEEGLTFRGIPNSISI
Outline: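 Soybean LOX-1 (supplied lyophilized) kinetic assay. Enzyme pre-incubated with inhibitor 5 min, then linoleic acid added. Readings every 30 s for 10 min; rate taken as the 0–3 min slope. Three inhibitor concentrations tested against three substrate concentrations. Inhibition type assigned by nonlinear Michaelis–Menten fitting and Lineweaver–Burk plots. At least four experiments, each in triplicate.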

[3] = molecular target: T3, Seed linoleate 13S-lipoxygenase-1 (Glycine max) (UniProt P08170); assay: Binding affinity to soybean LOX-1 at 1248 uM by STD-[1H] NMR spectroscopic analysis
T3 sequence (whole entry): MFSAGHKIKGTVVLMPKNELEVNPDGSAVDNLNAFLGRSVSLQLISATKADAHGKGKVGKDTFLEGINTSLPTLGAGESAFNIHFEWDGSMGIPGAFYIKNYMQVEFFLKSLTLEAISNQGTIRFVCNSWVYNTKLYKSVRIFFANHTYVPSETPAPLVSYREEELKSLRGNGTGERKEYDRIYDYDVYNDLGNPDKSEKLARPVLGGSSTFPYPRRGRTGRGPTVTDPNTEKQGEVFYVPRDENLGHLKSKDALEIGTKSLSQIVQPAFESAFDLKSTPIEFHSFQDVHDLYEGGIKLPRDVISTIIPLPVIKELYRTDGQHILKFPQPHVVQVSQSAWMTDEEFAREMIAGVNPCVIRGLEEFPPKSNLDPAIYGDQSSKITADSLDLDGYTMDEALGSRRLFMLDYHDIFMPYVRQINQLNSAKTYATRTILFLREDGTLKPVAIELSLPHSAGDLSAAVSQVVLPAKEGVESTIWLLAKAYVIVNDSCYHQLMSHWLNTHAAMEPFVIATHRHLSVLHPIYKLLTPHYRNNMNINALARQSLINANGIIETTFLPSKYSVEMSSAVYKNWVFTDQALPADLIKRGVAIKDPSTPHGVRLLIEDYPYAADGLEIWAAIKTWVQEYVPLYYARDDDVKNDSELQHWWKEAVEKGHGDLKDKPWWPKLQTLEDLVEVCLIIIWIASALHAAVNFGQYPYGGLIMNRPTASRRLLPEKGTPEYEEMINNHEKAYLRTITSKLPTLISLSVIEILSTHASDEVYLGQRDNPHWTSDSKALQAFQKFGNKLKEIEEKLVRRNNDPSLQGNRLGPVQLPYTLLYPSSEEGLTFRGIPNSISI
Outline: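 STD-1H NMR at 37 °C, 600 MHz, cryoprobe. Lyophilized soybean LOX-1 in Tris buffer (20 mM Tris, 7 mM (NH4)2SO4, 3.5 mM MgCl2, 0.3 mM DTT in D2O, pH 9.0). Ligand added from a 16.6 mM DMSO-d6 stock. Final concentrations: LOX 4 μM, ligand 1248 μM, ratio 300:1. On-resonance saturation at 1.0 ppm; off-resonance reference at 20000 Hz.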

[4] = molecular target: T4, Polyunsaturated fatty acid 5-lipoxygenase (Homo sapiens, UniProt P09917); assay: Inhibition of 5-LOX-mediated LTB4 production in human neutrophils using arachidonic acid as substrate preincubated for 10 mins followed by substrate addition measured after 8 mins by enzyme immunoassay
T4 sequence (P09917 whole entry): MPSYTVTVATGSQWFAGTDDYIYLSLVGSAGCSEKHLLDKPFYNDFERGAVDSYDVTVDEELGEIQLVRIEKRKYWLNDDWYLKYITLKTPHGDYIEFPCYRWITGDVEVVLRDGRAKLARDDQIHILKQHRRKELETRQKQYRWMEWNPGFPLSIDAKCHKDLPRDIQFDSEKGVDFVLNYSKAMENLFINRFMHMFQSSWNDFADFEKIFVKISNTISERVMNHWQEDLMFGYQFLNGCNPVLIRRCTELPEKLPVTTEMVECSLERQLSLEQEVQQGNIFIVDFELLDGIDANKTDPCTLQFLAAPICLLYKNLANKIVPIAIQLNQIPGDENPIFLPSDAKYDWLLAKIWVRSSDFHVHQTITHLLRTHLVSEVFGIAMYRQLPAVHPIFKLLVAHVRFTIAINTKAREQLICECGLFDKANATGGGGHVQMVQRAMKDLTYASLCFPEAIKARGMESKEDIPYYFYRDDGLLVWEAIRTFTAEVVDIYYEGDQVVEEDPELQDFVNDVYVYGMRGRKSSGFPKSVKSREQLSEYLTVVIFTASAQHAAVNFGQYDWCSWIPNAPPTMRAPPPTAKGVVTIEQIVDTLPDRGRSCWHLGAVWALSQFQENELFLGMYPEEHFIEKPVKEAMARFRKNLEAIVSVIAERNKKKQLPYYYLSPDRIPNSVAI
Outline: as §1, with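 “blue.” for “blue. Cells at 3.5×10^6 cells/mL equilibrated 10 min at 37 °C.”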

[5] = molecular target: T1, Polyunsaturated fatty acid 5-lipoxygenase (Homo sapiens); assay: Inhibition of 5-LOX-mediated LTB4 production in human neutrophils using arachidonic acid as substrate at 0.15 to 40 uM preincubated for 10 mins followed by substrate addition measured after 8 mins by enzyme immunoassay relative to control; outline: as §1

| inhibition [1] | SMILES | also measured |
| --- | --- | --- |
| < 50% | COc1ccc(-c2cc(=O)c3c(O)cc(O)cc3o2)cc1OC | – |
| 38.4% | O=c1cc(-c2ccc(O)cc2)oc2ccccc12 | – |
| 52% | O=c1cc(-c2cccc(O)c2)oc2cc(O)cc(O)c12 | Ki [2]: 95.4 µM; Activity [3]: Active |
| < 50% | O=c1cc(-c2ccccc2)oc2ccccc12 | – |
| < 50% | O=c1cc(-c2ccc(O)cc2)oc2cc(O)ccc12 | – |
| < 50% | COc1cc(-c2cc(=O)c3c(O)cc(O)cc3o2)ccc1O | – |
| 53.1% | O=c1cc(-c2ccccc2)oc2cc(O)ccc12 | – |
| – | O=c1cc(-c2ccc(O)c(O)c2)oc2cc(O)ccc12 | Activity [3]: Active; IC50 [4]: 2000 nM |
| < 50% | O=c1cc(-c2cccc(O)c2)oc2cccc(O)c12 | – |
| 53.4% | O=C1CC(c2ccc(O)c(O)c2)Oc2cc(O)cc(O)c21 (racemic) | – |
| – | COc1ccc(-c2cc(=O)c3c(O)cc(O)cc3o2)cc1O | inhibition [5]: inactive |
| Active | COc1ccc(-c2cc(=O)c3c(O)cc(O)cc3o2)cc1 | Activity [3]: Active |
